For data set [1], the system named is LNCaP. As to the kind of experiment: Inhibition of Akt phosphorylation in human LNCAP cells at 0.1 to 30 uM after 30 mins by Western blot analysis. Type of data set: cell-based. In outline:
(§1)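 Western blot: cells homogenized and spun at 10,000 g for 15 min. Supernatant kept as cytoplasmic fraction; nuclear proteins extracted with a kit. Denatured proteins run on gels, transferred to PVDF, probed with specific antibodies, and detected by enhanced chemiluminescence.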
(In general: A western blot detects proteins with antibodies after separation by electrophoresis.)

Data set [2] deals with LNCaP. As to the kind of experiment: Downregulation of survivin expression in human LNCAP cells at 0.1 to 30 uM after 24 hrs by Western blot analysis. Type of data set: functional, cell-based. In outline:
as §1

Data set [3] deals with LNCaP. As to the kind of experiment: Induction of apoptosis in human LNCAP cells assessed as increase in caspase3 activation at >10 uM after 1 to 2 days. Type of data set: functional, cell-based. In outline: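 LNCaP cells seeded at 1 10^4 per well, cultured 24 h, then treated 1 or 2 days. Caspase-3 activity read with a commercial caspase-3 kit in triplicate. Significance by Student's t-test, P < 0.05.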

The test system of data set [4] is LNCaP. Put plainly: Cytotoxicity against human LNCAP cells assessed as cell viability at 10 uM by CCK8 method. The data set is classed as functional, cell-based. To be noted: TDE = time-dependent effect. For orientation: Formazan colour is commonly taken as a measure of viable cells.
Data set [5] relates to LNCaP. As to the kind of experiment: Cytotoxicity against human LNCAP cells assessed as cell viability at 1 to 10 uM after 1 day by luciferase assay. Type of data set: cell-based. To be noted: 24 h, in the assay text read “by CCK-8 assay” for “by luciferase assay”. In outline:
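LNCaP cells lentivirally transduced with an AR luciferase reporter and selected with 30 µg/ml puromycin. Cells at 4 10^4 per well, kept 1 day in 10% stripped FBS, then treated 1 day in 0.1% stripped FBS with or without 0.1 µM DHT. Luciferase measured for AR activation and CCK-8 for viability; Student's t-test.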

Data set [6] relates to LNCaP. As to the kind of experiment: Cytotoxicity against human LNCAP cells assessed as cell viability after 4 days by CCK8 method. The data set is classed as functional, cell-based. To be noted: 96 h. Put shortly:
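LNCaP cells grown in RPMI1640 with 10% FBS plus penicillin/streptomycin at 37 °C, 5% CO2. Cells seeded at 3 10^3 per well, cultured 24 h, then exposed to compound for 4 days. Viability read by CCK-8 absorbance, in triplicate.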

For data set [7], the system named is LNCaP. Put plainly: Downregulation of CK2alpha expression in human LNCAP cells assessed as reduction of cytosolic protein level at 10 uM after 12 to 24 hrs by Western blot analysis. Type of data set: functional, cell-based. In outline:
as §1

Data set [8] deals with LNCaP. As to the kind of experiment: Downregulation of CK2alpha expression in human LNCAP cells assessed as reduction of nuclear protein level at 10 uM after 12 to 24 hrs by Western blot analysis. The data set is classed as functional, cell-based. In outline:
as §1

The subject of data set [9] is LNCaP. As to the kind of experiment: Induction of apoptosis in human LNCAP cells at 30 uM after 72 hrs by AnnexinV staining based fluorescent microscopy. Type of data set: functional, cell-based. Put shortly:
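LNCaP cells (5 10^4) plated on coverslips coated with 1% gelatin and treated 72 h. Annexin V kit staining, fixation in 2% formaldehyde, nuclei counterstained with 10 µg/ml DAPI. Annexin V-positive cells counted by fluorescence microscopy.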

The nature of data set [10]: Cytotoxicity against human RWPE1 cells assessed as cell viability at 10 uM after 3 days by CCK8 method. The data set is classed as cell-based, RWPE-1. The note with it: read-out: Activity. In outline: (§2)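 Normal prostate RWPE-1 cells kept in keratinocyte serum-free medium with 0.05 mg/ml bovine pituitary extract and 5 ng/ml recombinant human EGF. Cells seeded at 1 10^4 per well, cultured 24 h, then treated 1–3 days. Viability measured by CCK-8 in triplicate.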

The test system of data set [11] is LNCaP. Put plainly: Antiapoptotic activity against human LNCAP cells assessed as cell survival at 10 uM after 1 day by CCK8 method. The data set is classed as functional. To be noted: 24 h, read-out: Activity.
The nature of data set [12]: Cytotoxicity against human RWPE1 cells assessed as cell viability after 1 to 3 days by CCK8 method. Type of data set: cell-based. The note with it: rwpe-1. Put shortly:
as §2

Calls of active or inactive are those of the source. The rule behind the calls is not given here.

The term IC50 denotes the concentration at which inhibition is half-maximal.

For `O=c1cc(N2CCOCC2)oc2c(-c3ccccc3)cccc12`, the inhibition result in data set [1] was “Active”. In [2], the result was Active.
For `O=C(O)c1ccc2c(c1)nc(Nc1cccc(Cl)c1)c1ccncc12` [SILMITASERTIB], the result in data set [3], in data set [7], in data set [8] and in data set [9] was Active. The Activity entry was “tde” in [4], “Non-toxic” in data set [5] and “Non-toxic” in data set [12]. The IC50 in [6] is 4.59 µM. In [10], the viability at 72 h, 10 µM came out at 94%. Also, the viability at 10 µM in data set [11] was determined as 72%.

The values are drawn from ChEMBL document CHEMBL2146399, “Anti-androgen receptor activity of apoptotic CK2 inhibitor CX4945 in human prostate cancer LNCap cells” (Bioorg Med Chem Lett, 2012).
